# Assay results pooled from the literature.
# Read-out: metabolic stability
# Host: human
Structure (SMILES),medium,concentration,pH,quantity,value
COCC(=O)N1CCC[C@H](C(=O)NCc2nc(-c3ccccc3)cs2)C1,hepatocytes,0.5 µM,,scaled CLint,29 mL/min/kg
O=c1c2c([nH]c3cc(OCc4ccc(OC(F)(F)F)cc4)ccc13)CCCC2,liver microsomes,1 µM,pH 7.4,microsomal CLint,36.5 µL/min/mg
CCONC(=O)N1CCC[C@H](C(=O)NCc2nc(-c3ccc(C#N)cc3)cs2)C1,liver microsomes,0.5 µM,,scaled CLint,11 mL/min/kg
Cc1cc(S(=O)(=O)NC2CC(N3CCN(CC4CCN(c5cccc6c5n(C)c(=O)n6C5CCC(=O)NC5=O)CC4)C4(CC4)C3)C2)ccc1Nc1ncc(C(F)(F)F)c(N2CCC[C@](C)(O)C2)n1 (stereo partly drawn),liver microsomes,1 µM,,scaled CLint,34 mL/min/kg
CCCN(CCC)CCOc1ccc2c(=O)c3c([nH]c2c1)CCCC3,liver microsomes,1 µM,pH 7.4,microsomal CLint,17.5 µL/min/mg
CNS(=O)(=O)c1ccc(Nc2ncc(C(F)(F)F)c(N3CCC[C@](C)(O)C3)n2)c(C)c1,liver microsomes,1 µM,,scaled CLint,29 mL/min/kg
C[C@H](O)c1cnc(NS(=O)(=O)c2ccc(Cl)c(Cl)c2)nc1,hepatocytes,1 µM,,hepatocyte CLint,< 3 µL/min/10⁶ cells
O=c1c2ccc(OCc3ccc(OC(F)(F)F)cc3)cc2[nH]c2cc(Cl)cc(F)c12,liver microsomes,1 µM,pH 7.4,microsomal CLint,14.9 µL/min/mg
Cc1ccc(-c2csc(CNC(=O)[C@H]3CCCN(C(=O)[C@H]4CCC(C)(C)O4)[C@H]3C)n2)cn1,liver microsomes,0.5 µM,,microsomal CLint,155 µL/min/mg
CNc1ccc(C(N)=O)cn1,hepatocytes,1 µM,pH 7.4,hepatocyte CLint,3 µL/min/10⁶ cells
O=c1c2ccc(OCc3ccc(C(F)(F)F)cc3)cc2[nH]c2cc(Cl)cc(F)c12,liver microsomes,1 µM,pH 7.4,microsomal CLint,6.71 µL/min/mg
Cc1cc(S(=O)(=O)N[C@H]2C[C@H](CN3CCN(c4ccc(C5CCC(=O)NC5=O)c(Cl)c4)CC3)C2)ccc1Nc1ncc(C(F)(F)F)c(N2CCC[C@](C)(O)C2)n1 (stereo partly drawn),liver microsomes,1 µM,,scaled CLint,21 mL/min/kg
O=c1c2cccc(Oc3ccc(OC(F)(F)F)cc3)c2[nH]c2cc(Cl)cc(F)c12,liver microsomes,1 µM,pH 7.4,microsomal CLint,6.75 µL/min/mg
CNS(=O)(=O)c1ccc(Nc2ncc(C(F)(F)F)c([C@H]3CC[C@](C)(O)CC3)n2)c(C)c1,liver microsomes,1 µM,,scaled CLint,< 14 mL/min/kg
O=c1c2ccc(Oc3ccc(OC(F)(F)F)cc3)cc2[nH]c2cc(Cl)c(F)cc12,liver microsomes,1 µM,pH 7.4,microsomal CLint,5.07 µL/min/mg
CNS(=O)(=O)c1ccc(Nc2ncc3cc(Cl)c(=O)n(C4CCCC4)c3n2)c(C)c1,liver microsomes,1 µM,,scaled CLint,100 mL/min/kg
CCCCN(CCCC)CCCOc1ccc2c(=O)c3c([nH]c2c1)CCCC3,liver microsomes,1 µM,pH 7.4,microsomal CLint,91.8 µL/min/mg
COCC(=O)N1CCC[C@H](C(=O)NCc2nc(-c3ccc(OC(F)(F)F)cc3)cs2)C1,liver microsomes,0.5 µM,,microsomal CLint,37 µL/min/mg
CC(C)(C)OC(=O)N1CCC(Oc2ccc3c(=O)c4c(Cl)cc(F)cc4[nH]c3c2)CC1,liver microsomes,1 µM,pH 7.4,microsomal CLint,7.13 µL/min/mg
O=C(NCc1nc(-c2ccc(C(F)(F)F)cc2)cs1)[C@H]1CCCN(C(=O)CO[C@H]2CCCNC2)C1,liver microsomes,0.5 µM,,microsomal CLint,13 µL/min/mg
Cc1cc(S(=O)(=O)N[C@H]2CC[C@H](CN3CCN(c4ccc(NC5CCC(=O)NC5=O)cc4F)CC3)CC2)ccc1Nc1ncc(C(F)(F)F)c(N2CCC[C@](C)(O)C2)n1 (stereo partly drawn),liver microsomes,1 µM,,scaled CLint,< 14 mL/min/kg
CCOCC(=O)N1CCC[C@H](C(=O)NCc2nc(-c3ccc(C)nc3)cs2)C1,hepatocytes,0.5 µM,,scaled CLint,33 mL/min/kg
C=CCn1c(=O)c2cnc(Nc3ccc(N4CCN(C)CC4)cc3)nc2n1-c1cccc(C(C)(C)O)n1,liver microsomes,,,scaled CLint,77 mL/min/kg
CNC(C)(C)COCC(=O)N1CCC[C@H](C(=O)NCc2nc(-c3ccc(C(F)(F)F)cc3)cs2)C1,liver microsomes,0.5 µM,,microsomal CLint,12 µL/min/mg
Cc1cc(S(=O)(=O)N[C@]2(C)C[C@@H](N3CCN(CC4CCN(c5ccc6c(c5F)n(C)c(=O)n6C5CCC(=O)NC5=O)CC4)CC3)C2)ccc1Nc1ncc(C(F)(F)F)c(N2CCC[C@](C)(O)C2)n1 (stereo partly drawn),liver microsomes,1 µM,,scaled CLint,120 mL/min/kg
C[C@H]1[C@@H](C(=O)NCc2nc(-c3ccc(C#N)cc3)cs2)CCCN1C(=O)[C@H]1CCO1,liver microsomes,0.5 µM,,microsomal CLint,131 µL/min/mg
Cc1cc(S(=O)(=O)NC2CC(N3CCN(CC4CCN(c5cccc6c5n(C)c(=O)n6C5CCC(=O)NC5=O)CC4)CC3)C2)ccc1Nc1ncc(C(F)(F)F)c(N2CCC[C@](C)(O)C2)n1 (stereo partly drawn),liver microsomes,1 µM,,scaled CLint,< 14 mL/min/kg
